Data from ChEMBL document CHEMBL4041462, “Rice Bran Protein as a Potent Source of Antimelanogenic Peptides with Tyrosinase Inhibitory Activity” (J Nat Prod, 2016).
Active and inactive are the calls of the source. The rule behind the calls is not given here.

What was measured:
[1] = target: T1, Mushroom tyrosinase (Agaricus bisporus) (UniProt O42713+Q00024+C7FF04+C7FF05); test: Inhibition of mushroom tyrosinase diphenolase activity at 100 to 500 uM using L-DOPA as substrate
Summary of the method: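 Diphenolase: 2.0 mM L-dopa (stock, 100 μL) was mixed with 0.1 M phosphate buffer pH 6.5 and peptide or water, then preincubated 10 min at 30 °C. Mushroom tyrosinase (1320 units/mL stock) was added and dopachrome followed at 475 nm, 30 °C. Residual activity = rate (ΔA475/min) with inhibitor ÷ rate with water × 100. IC50 was estimated manually from inhibition curves. Performed three times.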

[2] = target: T1, Mushroom tyrosinase (Agaricus bisporus); test: Inhibition of mushroom tyrosinase monophenolase activity at 100 to 500 uM using L-tyrosine as substrate
Summary of the method: (§1)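 Monophenolase: 2.0 mM L-tyrosine (stock, 100 μL) in 0.1 M phosphate buffer pH 6.5 with peptide or water was preincubated 10 min at 30 °C. Mushroom tyrosinase (1320 units/mL stock) was added and absorbance at 475 nm monitored at 30 °C. Lag time was taken by extrapolating the linear dopachrome rise to the x-axis. Residual activity = (1/lag with inhibitor)/(1/lag with water) × 100. IC50 was read manually from curves. Triplicate.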

[3] = system: B16; test: Cytotoxicity against mouse B16 cells assessed as reduction in cell viability at 125 to 500 uM after 3 days by WST1/MTT assay; type: cell-based; details: b16, 72 h
Summary of the method: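 B16 mouse melanoma cells were grown in Eagle's MEM with Earle's salts, 5% or 10% FBS and 1% penicillin–streptomycin, 37 °C, 5% CO2. They were seeded at 1.0 × 10^3 cells/well and left 24 h. Medium was then replaced with 5% FBS medium containing peptide at 125, 250 or 500 μM. After 3 days, viability was read by WST-1. Matched DMSO without peptide served as background. Three independent experiments; mean ± SD.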

[4] = target: T2, Tyrosinase (Mus musculus) (UniProt P11344); test: Inhibition of tyrosinase in mouse B16 cells assessed as reduction in melanin production at 125 to 500 uM after 3 days; type: cell-based
T2 sequence (whole entry): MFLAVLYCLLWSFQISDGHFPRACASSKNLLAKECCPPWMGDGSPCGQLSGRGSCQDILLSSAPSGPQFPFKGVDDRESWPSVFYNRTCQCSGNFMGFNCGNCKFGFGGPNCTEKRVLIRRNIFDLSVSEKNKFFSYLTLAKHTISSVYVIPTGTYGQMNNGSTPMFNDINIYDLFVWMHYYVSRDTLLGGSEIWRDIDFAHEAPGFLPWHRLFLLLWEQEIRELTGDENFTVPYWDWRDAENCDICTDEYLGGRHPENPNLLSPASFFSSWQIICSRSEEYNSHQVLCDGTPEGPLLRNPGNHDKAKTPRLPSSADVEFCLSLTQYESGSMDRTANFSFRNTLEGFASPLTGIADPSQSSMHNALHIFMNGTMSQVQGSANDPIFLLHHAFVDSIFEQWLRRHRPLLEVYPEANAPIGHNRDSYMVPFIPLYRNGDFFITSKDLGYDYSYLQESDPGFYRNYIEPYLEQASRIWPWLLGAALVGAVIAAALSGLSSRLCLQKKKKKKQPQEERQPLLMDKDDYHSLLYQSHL
Summary of the method: (§2)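 Melanin content: B16 mouse melanoma cells were seeded at 1.5 × 10^4 cells/well and incubated 24 h. They were then exposed for 3 days to 125, 250 or 500 μM peptide in 5% FBS medium. Cells were harvested with 0.25% trypsin/1 mM EDTA, washed in PBS and lysed in 1 M NaOH, 1 h at 60 °C. Absorbance was read at 420 nm. Matched DMSO without peptide served as background.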

[5] = target: T2, Tyrosinase (Mus musculus); test: Inhibition of tyrosinase in mouse B16 cells assessed as reduction in melanin production at 500 uM after 3 days relative to control; type: cell-based; summary of the method: as §2
[6] = target: Mushroom tyrosinase (Agaricus bisporus, UniProt O42713+Q00024+C7FF04+C7FF05); test: Inhibition of mushroom tyrosinase monophenolase activity using L-tyrosine as substrate; summary of the method: as §1

inhibition [1]	inhibition [2]	inhibition [4]	inhibition [5]	IC50 [6]	Compound	Activity [3]
inactive	inactive	–	–	–	H-WEAGQDQR-OH	–
inactive	inactive	–	–	–	H-WEEEPEDER-OH	–
inactive	Active	inactive	–	–	H-HPTSEVY-OH	Non-Toxic
inactive	–	–	> 50%	156 µM	H-LQPSHY-OH	Non-Toxic

The next lines start with the compound.

Compound	inhibition [1]	inhibition [2]	inhibition [4]	inhibition [5]	IC50 [6]	Activity [3]
H-HGGEGGRPY-OH	inactive	Active	inactive	–	–	Non-Toxic
OC[C@H]1O[C@@H](Oc2ccc(O)cc2)[C@H](O)[C@@H](O)[C@@H]1O	–	–	–	Active	–	–
H-DTVHGQW-OH	inactive	inactive	–	–	–	–
